Compound activity deposited in PubChem BioAssay by several laboratories.
The list is not random: actives were taken first. Their share in the collection is about 4.3%.
HTR2A ag: mouse HTR2A agonism via beta-arrestin recruitment. P35363. CHO-K1 mHTR2A beta-arrestin complementation, luminescence; percent of 30 µM serotonin response. activation, % at 7.6 µM. 360,000 tested, 0.66% active. AID 624169;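 active = activation above a run cutoff, the mean activation of all tested compounds plus 3 SD, cut at about 14% in these data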;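 note: 0% = plate median of compound wells and 100% = 30 µM serotonin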
TAAR1 ag: human TAAR1 agonism; activation, % at 3 µM; AID 624467; CHO RD-HGA16 TAAR1, Fluo-8 calcium fluorescence; vehicle wells 0%, saturating PEA agonist 100%; Q96RJ0; 360,000 tested, 0.99% active;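 active = activation above the mean activation of all test compounds in the run plus 3 SD, cut at about 38% in these data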
Target sequence (Q96RJ0 whole entry, looked up): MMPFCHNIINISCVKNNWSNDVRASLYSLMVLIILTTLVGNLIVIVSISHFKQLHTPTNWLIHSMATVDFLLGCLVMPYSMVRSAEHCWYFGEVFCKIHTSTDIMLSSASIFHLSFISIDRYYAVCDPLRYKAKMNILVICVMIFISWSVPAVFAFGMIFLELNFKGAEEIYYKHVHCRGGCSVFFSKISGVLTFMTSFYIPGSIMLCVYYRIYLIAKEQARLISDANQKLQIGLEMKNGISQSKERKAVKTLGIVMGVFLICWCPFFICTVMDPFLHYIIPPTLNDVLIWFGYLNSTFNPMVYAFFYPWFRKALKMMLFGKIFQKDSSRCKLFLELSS
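Assay system: CHO-derived RD-HGA16 cells with stable Gα16 and human TAAR1; timing: 17-24 h seeding, 75 min 37 °C dye, 30 min RT; read-out: % activation from peak over basal fluorescence ratio, DMSO-to-PEA scaled; measured by: kinetic Fluo-8 calcium fluorescence; benchmarks: low control DMSO, high control PEA (EC100); doses: 3 µM single concentration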
MC4R antag cAMP: antagonists of human melanocortin 4 receptor (MC4R); AID 540295; P32245; inhibition, % at 6.5 µM; MC4R-expressing cells, MTII-stimulated cAMP, LANCE TR-FRET; 360,000 tested, 0.48% active;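 active = inhibition above its plate's cutoff, the mean of tested wells on that plate plus 3 SD, cut at about 29% in these data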;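 note: 0% = Melanotan II alone and 100% = Melanotan II plus saturating MCL0020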
Target sequence (P32245 whole entry, looked up): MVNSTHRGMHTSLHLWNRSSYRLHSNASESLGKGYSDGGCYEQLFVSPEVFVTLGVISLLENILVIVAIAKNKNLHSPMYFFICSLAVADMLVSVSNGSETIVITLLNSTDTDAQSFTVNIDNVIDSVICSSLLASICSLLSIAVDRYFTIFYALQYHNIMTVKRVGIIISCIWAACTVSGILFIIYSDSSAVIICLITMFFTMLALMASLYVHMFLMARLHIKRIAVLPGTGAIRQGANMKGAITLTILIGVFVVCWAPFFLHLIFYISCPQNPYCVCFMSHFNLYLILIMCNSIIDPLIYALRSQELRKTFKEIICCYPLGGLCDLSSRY
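material = U2OS cells stably expressing human melanocortin 4 receptor (MC4R) | also added = Melanotan II challenge | dosing = single nominal compound dose of 6.5 µM | detection = TR-FRET with Eu-cAMP and labeled anti-cAMP, 671 nm | replication = singlicate | timing = compound 30 min, challenge 1 h, detection 1 h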
B2AR ag: activates human beta-2 adrenergic receptor causing internalization; P07550; Am2.2-beta2AR cells, FAP receptor internalization, flow cytometry; response, % (test concentration not listed); 340,000 tested, 0.43% active; AID 504454;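 active = response above a set limit, near 3 SD of response in nonfluorescent compounds, cut at about 42% in these data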
TAAR1 antag: antagonists of human TAAR1; Q96RJ0; CHO RD-HGA16 TAAR1, Fluo-8 calcium fluorescence, antagonist; inhibition, % at 3 µM; 360,000 tested, 1.5% active; AID 624466;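 active = inhibition above a per-plate cutoff, the mean inhibition of test compounds on that plate plus 3 SD, cut at about 49% in these data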;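 note: 0% = DMSO plus EC80 beta-PEA response and 100% = DMSO alone without agonist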
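Test system – hTAAR1-expressing CHO RD-HGA16 cells, Gα16-coupled · Also added – β-PEA at EC80 concentration, post-compound challenge · Compound – 3 µM, single point · Incubation – dye loading 75 min at 37 °C, then 30 min room temperature · Measured by – Fluo-8 intracellular calcium dye fluorescence, real-time kinetic reads · Benchmarks – vehicle and agonist controls · Replicates – singlicate, one well per test compound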
MC4R ag barr: human MC4R agonism via beta-arrestin. P32245. 360,000 tested, 0.98% active. U2OS MC4R beta-arrestin complementation, luminescence; percent of melanotan II response, DMSO zero. activation, % at 8.9 µM;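 active = activation above a per-plate cutoff, the mean activation of sample wells on that plate plus 3 SD, cut at about 8% in these data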
B2AR ag CP1: activates human beta-2 adrenergic receptor; shares compounds with B2AR ag; Am2.2-beta2AR cells, FAP surface receptor, flow cytometry; active compounds read low; percent response (surface receptor), % at 10 µM; 1,100 tested, 25% active;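 active = surface receptor percent response at or below 58%, roughly 3 SD from nonfluorescent compounds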
FAP fluor counter: flagged in Am2.2 fluorescence counterscreen for beta-2AR agonists; shares compounds with B2AR ag; Am2.2 cells, FAP fluorogen flow cytometry; active compounds read low; calls only at 10 µM; 1,100 tested, under 10 active;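 active = percent response below a set limit in fluorescence channel 1 and below 50% in channel 8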
U2OS cAMP counter: U2OS forskolin cAMP inhibition counter-screen | shares compounds with MC4R antag cAMP | parental U2OS, LANCE TR-FRET | inhibition, % at 6.5 µM | 1,600 tested, 26% active;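 active = mean inhibition over triplicates above the low-control well mean plus 3 SD, set per campaign, cut at about 13% in these data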;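 note: signal is single emission at 671 nm which falls as cellular cAMP rises; 0% = forskolin-stimulated wells and 100% = buffer without forskolin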
MC4R cAMP antag: human MC4R cAMP antagonism confirmation; shares compounds with MC4R antag cAMP; MC4R-expressing cells, MTII-stimulated cAMP, TR-FRET; 1,600 tested, 27% active; inhibition, % at 6.5 µM; in the data active = inhibition above about 29%;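 note: 0% = agonist stimulated wells alone and 100% = agonist stimulated wells plus saturating reference antagonist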
MC4R barr ag: human MC4R beta-arrestin agonism confirmation; 2,400 tested, 31% active; activation, % at 8.9 µM; U2OS MC4R beta-arrestin recruitment, luminescence; scaled DMSO 0%, Melanotan II 100%; AID 602192; shares compounds with MC4R ag barr;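 active = mean activation across replicates above the hit cutoff set in the earlier primary screen, cut at about 8% in these data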
MOR DOR agonist: counter-screen for MC4R agonists: agonists of mu-delta opioid heterodimer; activation, % at 9.2 µM; 2,400 tested, 5.8% active; AID 602194; shares compounds with MC4R ag barr; U2OS PathHunter beta-arrestin, beta-gal luminescence; percent of deltorphin B response, DMSO zero;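 active = mean activation across replicates exceeds the hit threshold derived in the earlier primary screen, cut at about 18% in these data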;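 note: 100% = deltorphin B at 0.9 µM final and 0% = DMSO alone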
TAAR1 ag confirm: human TAAR1 agonism, confirmed; shares compounds with TAAR1 ag; 2,400 tested, 82% active; AID 651783; CHO RD-HGA16 TAAR1, Fluo-8 calcium fluorescence; scaled: DMSO 0%, maximal phenethylamine 100%; activation, % at 3 µM;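 active = activation above a cutoff set at the run's mean compound activation plus 3 SD, cut at about 39% in these data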
Ga16 nonsel ag: nonselective agonism, TAAR1 counter-screen; 2,400 tested, 50% active; activation, % at 3 µM; shares compounds with TAAR1 ag; CHO-Ga16 parental, Fluo-8 calcium fluorescence; normalized to maximal ATP response, DMSO zero;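 active = activation above the run cutoff, the mean activation over all tested wells plus 3 SD, cut at about 12% in these data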;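 note: 0% = DMSO wells and 100% = maximal ATP response on the peak over basal ratio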
TAAR1 desensitize: human TAAR1 agonist that also desensitizes the receptor; shares compounds with TAAR1 ag; CHO RD-HGA16 hTAAR1, Fluo-8 calcium, beta-PEA response inhibition; AID 651951; 2,400 tested, 46% active; inhibition, % at 3 µM;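 active = inhibition above the run cutoff, the mean inhibition of all test compounds plus 3 SD, cut at about 49% in these data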;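 note: beta-PEA stimulus applied at its EC80; loss of beta-PEA calcium signal after compound pretreatment read as receptor desensitization; 0% = DMSO with beta-PEA at EC80 and 100% = DMSO alone without agonist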
Ga16 nonsel ant: nonselective Ga16 antagonist in TAAR1 agonist counter-screen | 2,400 tested, 39% active | inhibition, % at 3 µM | AID 651952 | CHO-Ga16 ATP-induced calcium, Fluo-8 fluorescence | shares compounds with TAAR1 ag;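 active = inhibition above the plate's mean compound inhibition plus 3 SD, computed per plate, cut at about 22% in these data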;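 note: 0% = EC80 ATP with DMSO and 100% = DMSO wells without ATP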
* marks the source's active call; other numbers are inactive results; i = inactive; . = not tested or not shown; + = active, no number.

SMILES | HTR2A ag | TAAR1 ag | MC4R antag cAMP | B2AR ag | TAAR1 antag | MC4R ag barr | U2OS cAMP counter | MC4R cAMP antag | others
COc1ccccc1C(=O)NCCC(=O)N(C)CC(=O)Nc1ccc(N2CCOCC2)cc1 | 2 | 4 | 4 | 8 | -10 | 0 | . | .
CC(C)(C)c1ccc(-n2nc(C#N)c(Cl)cc2=O)cc1 | -5 | 13 | 94* | 52* | 97* | -3 | 41* | 89* | B2AR ag CP1=22*;FAP fluor counter=+
CCc1c(O)nc(SCC(=O)Nc2ccccc2)n(-c2ccccc2C)c1=O | 5 | 12 | 1 | . | -20 | 0 | . | .
CC1=NOC(=O)/C1=C\c1ccc(-c2ccccc2Br)o1 | -2 | 46* | 62* | 36 | 75* | -3 | 9 | 11 | TAAR1 ag confirm=32;Ga16 nonsel ag=29*;TAAR1 desensitize=56*;Ga16 nonsel ant=65*
O=C(CCN1Cc2ccccc2C1)c1ccc2c(c1)OCCO2 | 8 | 38* | 34* | -2 | 7 | -3 | 18* | 31* | TAAR1 ag confirm=68*;Ga16 nonsel ag=3;TAAR1 desensitize=13;Ga16 nonsel ant=12
CSc1ccc(C(=O)NC2CCSc3ccccc32)cc1 (centres undefined) | -2 | 65* | -4 | 7 | 89* | 21* | . | . | MC4R barr ag=3;MOR DOR agonist=6;TAAR1 ag confirm=53*;Ga16 nonsel ag=48*;TAAR1 desensitize=66*;Ga16 nonsel ant=62*
OCC[C@@H]1C[C@@H](O)[C@H](O)[C@@]2(Cc3ccccc3CO2)O1 | 5 | 13 | 4 | 8 | 5 | 0 | . | .
CCCCCCCCCCOC(=O)Cn1c(COc2ccccc2OC)[n+](C)c2ccccc21 | -4 | 66* | -11 | 16 | 90* | 19* | . | . | B2AR ag CP1=107;FAP fluor counter=i;MC4R barr ag=16*;MOR DOR agonist=29*;TAAR1 ag confirm=79*;Ga16 nonsel ag=91*;TAAR1 desensitize=94*;Ga16 nonsel ant=100*
CC(=O)Nc1ccc(/C(C)=N/Nc2nc(N3CCOCC3)nc(N3CCOCC3)n2)cc1 | -1 | 2 | 2 | -2 | -4 | 0 | . | .
COc1ccc(CCNCC(O)COc2ccc(OC)cc2C(C)(C)C)cc1 (centres undefined) | -9 | 66* | 1 | 45* | 33 | 8 | . | . | B2AR ag CP1=99;FAP fluor counter=i;TAAR1 ag confirm=96*;Ga16 nonsel ag=14*;TAAR1 desensitize=70*;Ga16 nonsel ant=16
Cc1cc(Sc2nc(N)ncc2[N+](=O)[O-])ncn1 | -1 | 1 | 40* | 5 | 22 | -2 | 20* | 35*
CCOC(=O)[C@@H]1CSCCS(=O)(=O)N1C(=O)[C@H](CCSC)NC(=O)OC(C)(C)C | . | 0 | . | . | -23 | . | . | .
CCOc1ncccc1C(=O)Nc1ccc(-c2ccc3nnc(C)n3n2)cc1 | 8 | 2 | -4 | 44* | -11 | 1 | . | . | B2AR ag CP1=107;FAP fluor counter=i
c1ccc(Nc2nc(NCc3ccco3)c3ccccc3n2)cc1 | -7 | 56* | -11 | 18 | 41 | -1 | . | . | B2AR ag CP1=80;FAP fluor counter=i;TAAR1 ag confirm=84*;Ga16 nonsel ag=8;TAAR1 desensitize=85*;Ga16 nonsel ant=29*
CC1(C)OC(=O)C2=C(CC(CCc3ccccc3)OC2c2ccc(F)cc2)O1 (centres undefined) | . | 1 | . | . | 33 | . | . | .
COc1ccccc1NC(=O)NC1CCS(=O)(=O)C1 (centres undefined) | 4 | 8 | 34* | 4 | -15 | -1 | 2 | 5
COc1ccc(-n2nc(C(=O)NCC(=O)N3CCN(c4ccccc4)CC3)c3ccccc3c2=O)cc1OC | -5 | 8 | 14 | -5 | 36 | 0 | . | .
COc1ccc(NC(=O)Nc2nc(C(N)C3CCCCC3)cs2)cc1 (centres undefined) | -8 | 11 | -1 | . | 9 | -2 | . | .
Cc1nc([N+](=O)[O-])c(Br)n1Cc1ccc(Cl)c(Cl)c1 | -4 | 51* | 20 | 58* | 37 | -3 | . | . | B2AR ag CP1=96;FAP fluor counter=i;TAAR1 ag confirm=9;Ga16 nonsel ag=5;TAAR1 desensitize=18;Ga16 nonsel ant=13
CC(=O)Oc1ccccc1N(C(C)=O)S(=O)(=O)c1ccc2ccccc2c1 | -4 | -1 | 14 | 3 | 9 | -3 | . | .
O=C(/C=C/c1ccco1)NC(=S)Nc1cc(-c2nc3ccccc3s2)ccc1Cl | 4 | 0 | 34* | -3 | -21 | -1 | 4 | 15
Fc1cccc(Cc2noc(CN3CCOCC3)n2)c1 | 4 | 0 | 5 | -8 | -20 | -2 | . | .
CC1(C(=O)Nc2cnc3ccccc3c2)CCN1C(=O)CC(c1ccccc1)c1ccccc1 (centres undefined) | -2 | 0 | -1 | . | 41 | 0 | . | .
NC(Cc1ccc(C(F)(F)F)cc1)c1csc(Nc2nncc3ccccc23)n1 (centres undefined) | 8 | 55* | 35* | . | 36 | 2 | 21* | 0 | TAAR1 ag confirm=140*;Ga16 nonsel ag=58*;TAAR1 desensitize=106*;Ga16 nonsel ant=69*
C=C1CCc2c([nH]c3ccc(OCC(C)C)cc23)C1=O | 2 | 8 | 45* | 15 | -8 | 14* | 12 | 32* | MC4R barr ag=13*;MOR DOR agonist=12
